Two compounds from ChEMBL document CHEMBL1145471, “Small molecule regulators of autophagy identified by an image-based high-throughput screen” (Proc Natl Acad Sci U S A, 2007) can be followed below.

The test system of one experiment is H4. The experiment is described as follows: Increase in light chain 3-GFP+ autophagosome vesicle intensity per cell in human H4 cells at 5.4 uM after 24 hrs by high throughput fluorescence microscopy relative to control. Format: functional. The gist of the method: (§1)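 H4 cells stably expressing LC3-GFP, seeded in 96-well plates and exposed to compound for 24 h; fixed in 4% paraformaldehyde, nuclei stained with 3 μg/ml DAPI. Automated fluorescence microscopy scored number, size and intensity of LC3-GFP spots; values expressed relative to DMSO-treated wells, rapamycin positive control. Triplicate wells, mean ± SD; experiments repeated three times.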
`N#Cc1cc2c(OCC(O)CN3CCN(C(c4ccccc4)c4ccccc4)CC3)cccc2[nH]1` (configuration not stated) registered an Activity of 329.96%.

The next experiment deals with H4. The experiment is described as follows: Increase in light chain 3-GFP+ autophagosome vesicle number per cell in human H4 cells at 6.2 uM after 24 hrs by high throughput fluorescence microscopy relative to control. Format: functional. The essentials:
(§2)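 H4 cells stably expressing LC3-GFP were grown in DMEM with 10% FBS and 2 mM L-glutamine at 37°C, 5% CO2. They were exposed to each compound for 24 h, with DMSO as negative and rapamycin as positive control. Cells were then fixed in 4% paraformaldehyde and stained with 3 μg/ml DAPI. High-throughput fluorescence imaging scored LC3-GFP spot number, size and intensity, expressed relative to DMSO. Mean ± SD of triplicates; experiments repeated three times.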
`CC(C)[C@@H](O)CC[C@@H](C)[C@H]1CC[C@H]2[C@@H]3CC=C4C[C@@H](O)CC[C@]4(C)[C@H]3CC[C@]12C` yielded an Activity of 220.93%.

The next experiment has as its system H4. The experiment is described as follows: Decrease in FYVE-RFP+ vesicle intensity per cell in human H4 cells after 2 hrs relative to control. Format: functional. More on the design: concentration or dose not given beside the values. The gist of the method:
(§3)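 H4 cells stably expressing FYVE-RFP (H4-FYVE), grown in DMEM with 10% FBS, penicillin/streptomycin and 2 mM L-glutamine at 37°C, 5% CO2, seeded in 96-well plates and exposed to compound. Fixed in 4% paraformaldehyde, nuclei stained with 3 μg/ml DAPI, FYVE-RFP+ vesicles quantified by high-throughput fluorescence microscopy against DMSO control. Triplicate wells, mean ± SD.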
Compound `CC(C)[C@@H](O)CC[C@@H](C)[C@H]1CC[C@H]2[C@@H]3CC=C4C[C@@H](O)CC[C@]4(C)[C@H]3CC[C@]12C` returned an Activity of 38.02%.

The subject of the next experiment is H4. The experiment is described as follows: Effect on FYVE-RFP+ vesicle intensity per cell in human H4 cells after 2 hrs relative to control. Format: functional. Also on record: concentration or dose not given beside the values. The gist of the method: as §3
The compound `N#Cc1cc2c(OCC(O)CN3CCN(C(c4ccccc4)c4ccccc4)CC3)cccc2[nH]1` (configuration not stated) gave an Activity of 65.87%.

The next experiment concerns H4. The experiment is described as follows: Increase in light chain 3-GFP+ autophagosome vesicle area per cell in human H4 cells at 6.2 uM after 24 hrs by high throughput fluorescence microscopy relative to control. Format: functional. The essentials:
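H4 cells stably expressing LC3-GFP, seeded in 96-well plates and exposed to compound for 24 h; screening concentrations were 3–12 μM, with rapamycin 0.22 μM and bafilomycin A1 0.40 μM. Cells fixed in 4% paraformaldehyde and stained with 3 μg/ml DAPI. Number, size and intensity of LC3-GFP spots measured by high-throughput fluorescence microscopy and expressed as percent of DMSO-treated wells. Rapamycin was the positive control. Triplicate wells, mean ± SD; experiments repeated three times.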
`CC(C)[C@@H](O)CC[C@@H](C)[C@H]1CC[C@H]2[C@@H]3CC=C4C[C@@H](O)CC[C@]4(C)[C@H]3CC[C@]12C` returned an Activity of 299.59%.

The subject of another experiment is H4. The experiment is described as follows: Increase in light chain 3-GFP+ autophagosome vesicle area per cell in human H4 cells at 5.4 uM after 24 hrs by high throughput fluorescence microscopy relative to control. Format: functional. The essentials: as §1
For `N#Cc1cc2c(OCC(O)CN3CCN(C(c4ccccc4)c4ccccc4)CC3)cccc2[nH]1` (configuration not stated), the Activity is on record as 275.43%.

Another experiment deals with H4. The experiment is described as follows: Induction of light chain 3-GFP level in human H4 cells at 6.2 uM after 24 hrs by high throughput fluorescence microscopy relative to control. Format: functional. The essentials:
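H4 cells stably expressing LC3-GFP, grown in DMEM with 10% FBS, penicillin/streptomycin and 2 mM L-glutamine at 37°C, 5% CO2. Cells were seeded in 96-well plates and exposed to library compounds at 3–12 μM for 24 h, then fixed in 4% paraformaldehyde and stained with 3 μg/ml DAPI. LC3-GFP spot number, size and intensity were measured by high-throughput fluorescence microscopy and expressed relative to DMSO. Triplicates, mean ± SD.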
`CC(C)[C@@H](O)CC[C@@H](C)[C@H]1CC[C@H]2[C@@H]3CC=C4C[C@@H](O)CC[C@]4(C)[C@H]3CC[C@]12C` displayed an Activity of 108.2%.

The test system of the next experiment is H4. The experiment is described as follows: Induction of light chain 3-GFP level in human H4 cells at 5.4 uM after 24 hrs by high throughput fluorescence microscopy relative to control. Format: functional. The gist of the method: (§4)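 H4 cells stably expressing LC3-GFP, kept in DMEM/10% FBS at 37°C, 5% CO2, were seeded in 96-well plates and exposed to compound for 24 h. Cells were then fixed in 4% paraformaldehyde and stained with 3 μg/ml DAPI. Automated fluorescence microscopy scored the number, size and intensity of LC3-GFP spots. Values are percent of DMSO wells, in triplicate, mean ± SD. Rapamycin served as positive control.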
As for `N#Cc1cc2c(OCC(O)CN3CCN(C(c4ccccc4)c4ccccc4)CC3)cccc2[nH]1` (configuration not stated), the Activity was 94.7%.

The test system of the next experiment is H4. The experiment is described as follows: Increase in long-lived protein degradation in human H4 cells after 1 hr relative to control. Also on record: concentration or dose not given beside the values. Format: functional.
Consider `CC(C)[C@@H](O)CC[C@@H](C)[C@H]1CC[C@H]2[C@@H]3CC=C4C[C@@H](O)CC[C@]4(C)[C@H]3CC[C@]12C`, for which the Activity is reported as 125.06%.

In turn, `N#Cc1cc2c(OCC(O)CN3CCN(C(c4ccccc4)c4ccccc4)CC3)cccc2[nH]1` (configuration not stated) gave an Activity of 90.63%.

The next experiment deals with H4. The experiment is described as follows: Effect on FYVE-RFP+ vesicle intensity per cell in human H4 cells after 4 hrs relative to control. Also on record: concentration or dose not given beside the values. Format: functional. The gist of the method: as §3
For `N#Cc1cc2c(OCC(O)CN3CCN(C(c4ccccc4)c4ccccc4)CC3)cccc2[nH]1` (configuration not stated), the Activity came out at 59.79%.

The subject of a further experiment is H4. The experiment is described as follows: Decrease in FYVE-RFP+ vesicle intensity per cell in human H4 cells after 4 hrs relative to control. More on the design: concentration or dose not given beside the values. Format: functional. The essentials:
as §3
Regarding `CC(C)[C@@H](O)CC[C@@H](C)[C@H]1CC[C@H]2[C@@H]3CC=C4C[C@@H](O)CC[C@]4(C)[C@H]3CC[C@]12C`, the Activity turned out to be 38.32%.

The test system of another experiment is H4. The experiment is described as follows: Increase in light chain 3-GFP+ autophagosome vesicle intensity per cell in human H4 cells at 6.2 uM after 24 hrs by high throughput fluorescence microscopy relative to control. Format: functional. The essentials: as §2
In turn, `CC(C)[C@@H](O)CC[C@@H](C)[C@H]1CC[C@H]2[C@@H]3CC=C4C[C@@H](O)CC[C@]4(C)[C@H]3CC[C@]12C` gave an Activity of 648.9%.

Another experiment concerns H4. The experiment is described as follows: Increase in light chain 3-GFP+ autophagosome vesicle number per cell in human H4 cells at 5.4 uM after 24 hrs by high throughput fluorescence microscopy relative to control. Format: functional. The essentials:
as §4
With `N#Cc1cc2c(OCC(O)CN3CCN(C(c4ccccc4)c4ccccc4)CC3)cccc2[nH]1` (configuration not stated), the Activity is on record as 224.74%.

The test system of the next experiment is H4. The experiment is described as follows: Effect on FYVE-RFP+ vesicle intensity per cell in human H4 cells after 8 hrs relative to control. Format: functional. Also on record: concentration or dose not given beside the values. The essentials: as §3
On to `N#Cc1cc2c(OCC(O)CN3CCN(C(c4ccccc4)c4ccccc4)CC3)cccc2[nH]1` (configuration not stated), for which the Activity is recorded as 72.4%.

The test system of the next experiment is H4. The experiment is described as follows: Increase in long-lived protein degradation in human H4 cells after 24 hrs relative to control. Also on record: concentration or dose not given beside the values. Format: functional.
With `CC(C)[C@@H](O)CC[C@@H](C)[C@H]1CC[C@H]2[C@@H]3CC=C4C[C@@H](O)CC[C@]4(C)[C@H]3CC[C@]12C`, the Activity was determined as 106.22%.

As to `N#Cc1cc2c(OCC(O)CN3CCN(C(c4ccccc4)c4ccccc4)CC3)cccc2[nH]1` (configuration not stated), the Activity is reported as 90.03%.

The next experiment deals with H4. The experiment is described as follows: Decrease in FYVE-RFP+ vesicle intensity per cell in human H4 cells after 8 hrs relative to control. Format: functional. More on the design: concentration or dose not given beside the values. The gist of the method:
as §3
`CC(C)[C@@H](O)CC[C@@H](C)[C@H]1CC[C@H]2[C@@H]3CC=C4C[C@@H](O)CC[C@]4(C)[C@H]3CC[C@]12C` gave an Activity of 38.51%.

For another experiment, the system named is H4. The experiment is described as follows: Increase in long-lived protein degradation in human H4 cells after 2 hrs relative to control. Format: functional. Also on record: concentration or dose not given beside the values.
For `CC(C)[C@@H](O)CC[C@@H](C)[C@H]1CC[C@H]2[C@@H]3CC=C4C[C@@H](O)CC[C@]4(C)[C@H]3CC[C@]12C`, the Activity amounted to 105.76%.

`N#Cc1cc2c(OCC(O)CN3CCN(C(c4ccccc4)c4ccccc4)CC3)cccc2[nH]1` (configuration not stated) showed an Activity of 108.53%.

The test system of the next experiment is H4. The experiment is described as follows: Increase in long-lived protein degradation in human H4 cells after 4 hrs relative to control. Also on record: concentration or dose not given beside the values. Format: functional.
`CC(C)[C@@H](O)CC[C@@H](C)[C@H]1CC[C@H]2[C@@H]3CC=C4C[C@@H](O)CC[C@]4(C)[C@H]3CC[C@]12C` returned an Activity of 89.7%.

For the compound `N#Cc1cc2c(OCC(O)CN3CCN(C(c4ccccc4)c4ccccc4)CC3)cccc2[nH]1` (configuration not stated), the Activity was found to be 101.77%.
